In the M2OR odorant receptor database:

The compounds below were run against T1, OR52D1 (Homo sapiens) (UniProt Q9H346). Conditions: stereoisomer not certain.
T1 sequence (whole entry): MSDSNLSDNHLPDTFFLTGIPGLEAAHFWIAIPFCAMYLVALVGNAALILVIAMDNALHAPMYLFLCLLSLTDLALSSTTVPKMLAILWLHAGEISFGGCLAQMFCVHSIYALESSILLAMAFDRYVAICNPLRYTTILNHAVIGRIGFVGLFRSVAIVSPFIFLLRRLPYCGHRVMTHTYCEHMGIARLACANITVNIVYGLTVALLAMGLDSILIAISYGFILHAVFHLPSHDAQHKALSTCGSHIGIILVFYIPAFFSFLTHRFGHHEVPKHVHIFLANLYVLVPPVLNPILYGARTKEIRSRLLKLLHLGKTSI
How it was run: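 Values were gathered from published papers (main text and supplementary material), with extra details requested from the original authors when needed, and checked for typos and inconsistencies. Each receptor–molecule pair is called responsive (active) if the original authors judged the measured signal statistically different from baseline, and non-responsive (inactive) otherwise. Assay methods varied by source, often transient mammalian cell-line luciferase assays. Recorded details include cell line, G-protein, co-transfected protein and tags.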

Structure (SMILES)	odorant receptor agonist call
CCCCCCCCC(=O)OC	inactive
CC1CCC(C(C)C)C(=O)C1 (configuration not stated)	inactive
CCCCCC(=O)OCC	active
CCCCCC(=O)OC	inactive
CC12CCC(CC1=O)C2(C)C (configuration not stated)	inactive
Cc1ccc(C(C)C)c(O)c1	inactive
CCCCCCCC(C)=O	inactive
OCc1ccccc1	active
CCCCCCC(C)=O	inactive
CCCCCCC1CCC(=O)O1 (configuration not stated)	inactive
CCCCCCCC(=O)OC	inactive
CCCCCCC(=O)OC	active
CCCCCCCC(C)O (configuration not stated)	active
c1cscn1	active
CC(=O)OCCC(C)C	active
CCCCCCC(=O)OCC	active
CCCCCCCCO	inactive
CCCC(=O)OCC	active
C=C(C)C1CC=C(C)CC1 (configuration not stated)	inactive
CSC	inactive
CCC(=O)O	active
CCCCCCC(C)O (configuration not stated)	inactive
CCCCCCC(=O)[O-].[H+]	active
CCCCCCCCC(=O)OCC	inactive
CCCCCCCCCC(=O)OC	inactive
c1ccc2[nH]ccc2c1	inactive
CCCCC(O)CCC (configuration not stated)	inactive
